Measured values gathered from unrelated publications.
Lines come from different studies, so protocols differ.
Target: MAP kinase-interacting serine/threonine-protein kinase 1 (MKNK1, Homo sapiens, UniProt Q9BUB5)

observed | mode | technique | concentration | quantity | result | SMILES
binding | – | competition with immobilised ligand | 0.5 µM | remaining binding | 100% | CCCCC(=O)Nc1ccc(-c2ccc3ncn(CCC)c(=O)c3c2)cn1
binding | – | competition with immobilised ligand | 1 µM | remaining binding | 85% | Cc1ccc(NC(=O)c2ccnc(C(F)(F)F)c2)cc1-c1cc(OCCO)nc(N2CCOCC2)c1
binding | – | – | 0.1 µM | remaining binding | 78% | C1=C/COCc2cc(ccc2OCCN2CCCC2)Nc2nccc(n2)-c2cccc(c2)COC/1
enzyme activity | inhibitor | – | 1 µM | inhibition | 20% | CO[C@@H]1[C@H](N(C)C(=O)c2ccccc2)C[C@H]2O[C@]1(C)n1c3ccccc3c3c4c(c5c6ccccc6n2c5c31)C(=O)NC4
cell-free assay | – | competition with immobilised ligand | 25 µM | remaining binding | 75% | N#Cc1ccc(NC(=O)Nc2ccccc2)cc1
enzyme activity | inhibitor | – | 0.2 µM | inhibition | 9.43% | C#Cc1cc(-c2cc(Nc3nc(N[C@@H](C)c4ccc(F)cn4)ncc3Cl)n[nH]2)ccc1C=O
binding | – | competition with immobilised ligand | 1 µM | remaining binding | 65% | CN1CCN(C(=O)c2ccc(NC(=O)Nc3ccc(N(C)c4ccnc(Nc5ccc(CS(C)(=O)=O)cc5)n4)cc3)cc2)CC1
cell-free assay | – | – | 1 µM | remaining signal | 100% | C#Cc1cnc(Nc2ccnc(CO)c2)nc1Nc1ccccc1S(C)(=O)=NC#N (centres unmarked)
enzyme activity | inhibitor | – | 1 µM | inhibition | 0% | CC#CC(=O)N1CCC[C@H]1c1nc(-c2ccc(C(=O)Nc3ccccn3)cc2)c2c(N)nccn12
enzyme activity | inhibitor | – | 1 µM | activity vs control | 106% | CC(C)S(=O)(=O)c1ccc2nccc(Nc3ccc4sc(C5CCCC5)nc4c3)c2c1
binding | – | – | 1 µM | remaining binding | 107% | COc1ccc2oc(-c3ccc4nc(N)oc4c3)c/c(=N\c3ccccc3NC(=O)CCN)c2c1
